Calls of active or inactive are those of the source. The rule behind the calls is not given here.
What was measured:
Neuraminidase [1] = target: T1, Neuraminidase (Influenza A virus, UniProt B4URF0); assay: Inhibition of Influenza A virus (A/chicken/Korea/01310/2001 (H9N2)) neuraminidase after 30 mins by spectrofluorimetric analysis
Neuraminidase [2] = target: T1, Neuraminidase; assay: Inhibition of Influenza A virus (A/Sw/Kor/CAH1/04 (H1N1) KCTC 11165BP neuraminidase after 30 mins by spectrofluorimetric analysis
Influenza A virus [3] = assay: Antiviral activity against influenza A virus A/PR/8/34(H1N1) infected in MDCK cells assessed as protection against virus-induced cytopathic effect after 3 to 4 days by neutral red dye assay; format: functional
In short: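 Near-confluent MDCK monolayers (1 × 10^5 cells/well) inoculated with virus for 1 h, then medium replaced with DMEM containing 10 µg/mL trypsin plus compounds at several concentrations. Incubated 3-4 days at 37 °C, 5% CO2.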

MDCK = assay: Cytotoxicity against MDCK cells at 97.56 uM after 48 hrs by neutral red dye assay; format: cell-based, Canis lupus familiaris; settings: dog
Influenza A virus [4] = assay: Antiviral activity against influenza A virus A/PR/8/34(H1N1) infected in MDCK cells at 15.92 uM after 24 hrs by immunofluorescence assay; format: functional, organism-based
In short: (§1)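 MDCK cells on chamber slides infected with A/PR/8/34 at 1000 TCID50/mL for 2 h in infection medium (DMEM, 0.5% BSA, 1.5 µg/mL trypsin). Then cultured with compound in 5% FBS DMEM for 24 h at 37 °C. Cells fixed in 4% paraformaldehyde, permeabilised, stained with anti-M1 monoclonal antibody, FITC anti-mouse IgG secondary and DAPI. Fluorescence-positive cells counted by fluorescence microscopy.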

Influenza A virus [5] = assay: Antiviral activity against influenza A virus A/PR/8/34(H1N1) infected in MDCK cells at 3.18 uM after 24 hrs by immunofluorescence assay; format: functional, organism-based; in short: as §1

T1 sequence (B4URF0 whole entry): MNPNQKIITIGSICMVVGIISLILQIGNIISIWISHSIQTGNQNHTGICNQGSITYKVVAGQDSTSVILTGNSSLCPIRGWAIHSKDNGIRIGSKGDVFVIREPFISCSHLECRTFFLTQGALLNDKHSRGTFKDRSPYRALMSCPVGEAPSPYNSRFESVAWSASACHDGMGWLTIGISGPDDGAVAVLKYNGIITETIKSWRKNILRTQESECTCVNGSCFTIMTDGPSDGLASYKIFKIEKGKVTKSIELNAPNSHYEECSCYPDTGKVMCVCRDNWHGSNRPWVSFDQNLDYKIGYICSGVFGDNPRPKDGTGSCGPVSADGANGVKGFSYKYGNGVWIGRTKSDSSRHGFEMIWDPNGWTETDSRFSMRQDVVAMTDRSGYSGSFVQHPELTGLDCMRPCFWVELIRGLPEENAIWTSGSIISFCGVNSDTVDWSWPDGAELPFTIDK

Structure (SMILES): COc1c(C)c(O)c2c(c1C)O[C@H](c1ccccc1)CC2=O
- IC50 (Neuraminidase [1]): > 500 µM
- IC50 (Neuraminidase [2]): > 500 µM

Structure (SMILES): COc1c(C)c(O)c(C)c2c1C(=O)C[C@@](O)(c1ccccc1)O2
- IC50 (Neuraminidase [1]): 285 µM
- IC50 (Neuraminidase [2]): 283 µM

Structure (SMILES): COc1c(C)c(O)c(C)c(O)c1C(=O)/C=C/c1ccccc1O
- CC50 (Influenza A virus [3]): > 120 µM

Structure (SMILES): Cc1c(O)c(C)c2c(c1O)C(=O)C[C@@H](c1ccccc1)O2 [DEMETHOXYMATTEUCINOL]
- IC50 (Neuraminidase [1]): 319 µM
- IC50 (Neuraminidase [2]): 334 µM

Structure (SMILES): COc1c(C)c(O)c(C)c2occ(-c3ccccc3)c(=O)c12
- IC50 (Neuraminidase [1]): 391 µM
- IC50 (Neuraminidase [2]): 431 µM

Structure (SMILES): CCOC(=O)C1=C[C@@H](OC(CC)CC)[C@H](NC(C)=O)[C@@H](N)C1 [OSELTAMIVIR]
- Activity (MDCK): 7%

Structure (SMILES): COc1cc(O)c(C)c2c1C(=O)C[C@@H](c1ccccc1)O2
- IC50 (Neuraminidase [1]): > 500 µM
- IC50 (Neuraminidase [2]): > 500 µM

Structure (SMILES): COc1c(C)c2c(c(O)c1C=O)C(=O)C[C@@H](c1ccccc1)O2
- IC50 (Neuraminidase [1]): 256 µM
- IC50 (Neuraminidase [2]): 269 µM

Structure (SMILES): COc1cc(O)c(C)c(O)c1C(=O)/C=C/c1ccccc1
- CC50 (Influenza A virus [3]): 135 µM

Structure (SMILES): COc1c(C)c(O)c(C)c(O)c1C(=O)/C=C/c1ccccc1
- CC50 (Influenza A virus [3]): 78.4 µM

Structure (SMILES): COc1c(C)c(O)c(C)c(O)c1C(=O)/C=C/c1ccc(O)cc1
- CC50 (Influenza A virus [3]): > 120 µM
- Activity (Influenza A virus [4]): Active
- Activity (Influenza A virus [5]): Active

Structure (SMILES): COc1c(C)c(O)c(C)c2oc(-c3ccccc3)cc(=O)c12
- IC50 (Neuraminidase [1]): 363 µM
- IC50 (Neuraminidase [2]): 414 µM

Structure (SMILES): COc1c(C)c(O)c2c(c1C=O)O[C@H](c1ccccc1)CC2=O
- IC50 (Neuraminidase [1]): 299 µM
- IC50 (Neuraminidase [2]): 290 µM

Structure (SMILES): Cc1c(O)c(C)c2c(c1O)C(=O)[C@H](O)[C@@H](c1ccccc1)O2
- IC50 (Neuraminidase [1]): 368 µM
- IC50 (Neuraminidase [2]): 375 µM

Structure (SMILES): Cc1c(O)cc(O)c2c1O[C@H](c1ccccc1)CC2=O
- IC50 (Neuraminidase [1]): > 500 µM
- IC50 (Neuraminidase [2]): > 500 µM

From ChEMBL document CHEMBL1268855 (J Nat Prod, 2010)
